These results are taken from ChEMBL document CHEMBL4513216, “Probing the Open Global Health Chemical Diversity Library for Multistage-Active Starting Points for Next-Generation Antimalarials” (ACS Infect Dis, 2020).

The data set can be described thus: Toxicity liver stage against HepG2, at 10uM. The arrangement: test concentration 10 uM, cell line HepG2-A16-CD81EGFP. Type of data set: cell-based. As to conditions: human, HepG2-A16-CD81EGFP cells; read-out: INHIBITION
The gist of the method:
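Uninfected HepG2-A16-CD81EGFP cells, 3 × 10^3 per well, 1536-well, plated on prespotted compound at 10 μM final, parasite-free screening media added to match infected plates; puromycin 10 μM positive, DMSO 0.5% negative; run in parallel with 48 h PbLuc assay at 37 °C, 5% CO2; viability by CellTiter-Glo luminescence, normalized to controls.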
As to `O=S(=O)(NC[C@H]1C[C@@H]2CCN1C[C@@H]2CN1CCCC1)c1ccc(Cl)cc1`, the cytotoxicity at 10 µM is -4.38%. Consider `COC(=O)[C@@H]1Cc2ncn(C)c2CN1S(=O)(=O)c1ccc(OC)cc1`, for which the cytotoxicity at 10 µM is -4.13%. Take `CC(C)C1SCC(=O)Nc2c1cnn2C(C)C` (stereo unspecified): the cytotoxicity at 10 µM came out at 4%. As to `Cc1ccccc1-n1ncc2c(=O)n(CCN3CCCCC3)cnc21`, the cytotoxicity at 10 µM was -8.47%.

For `O=S(=O)(NCC1CCN(c2cnccn2)CC1)c1ccc(F)c(Cl)c1`, the cytotoxicity at 10 µM stood at 11.6%. `O=C1CCC2(CCN(S(=O)(=O)c3ccccc3)CC2)N1CC1CC1`: the cytotoxicity at 10 µM was determined as 3.41%. Turning to `Cc1ccc(N2CC3(CCN(S(=O)(=O)C4CC4)C3)C2)nn1`, the cytotoxicity at 10 µM was found to be 10.6%. For the molecule `CN1CCCc2sc(C(=O)NC3CC3)nc21`, the cytotoxicity at 10 µM is -149%. For the molecule `O=S(=O)(C1CC1)N1CCCC2(COCCN(c3nncs3)C2)C1` (stereo unspecified), the cytotoxicity at 10 µM was 5.22%. The same measure for `Cc1noc(C2CCC3(CCN(C(=O)c4sccc4C)CC3)O2)n1` (stereo unspecified): 8.94%; for `CCOC[C@H]1CC[C@H]2[C@H](CCN2C(=O)c2cnccn2)O1`: 2.22%; for `CCOC(=O)CN1C[C@@H]2OCCN(c3ncc(F)cn3)[C@@H]2C1`: 20.2%.

Take `O=C1NC(c2ccccc2)=N[C@@]12CC[C@@H]1CN(Cc3nccs3)C[C@@H]12`: the cytotoxicity at 10 µM worked out at 6.37%. On to `Cn1cccc1C(=O)N1CC[C@H]2[C@H](CO[C@H]2CNS(C)(=O)=O)C1`, for which the cytotoxicity at 10 µM is -2.94%.

For the molecule `Cc1occc1C(=O)N1CCCC2(CCN(c3ccccc3)C2=O)C1` (stereo unspecified), the cytotoxicity at 10 µM is -5.5%.

For the molecule `Cc1nc(C)c2c(n1)CCN(Cc1ccco1)CC2`, the cytotoxicity at 10 µM is -0.141%. On to `Cc1nc(CN2CCO[C@H]3CN(C(=O)c4cccn4C)C[C@H]32)cs1`, for which the cytotoxicity at 10 µM is -136%. In the case of `COc1ccc(C2OC(COc3ccccc3Br)=NN2C(C)=O)cc1` (stereo unspecified), the cytotoxicity at 10 µM worked out at 3.56%. In the case of `O=C(NCc1ccco1)[C@H]1C[C@H]2OCC[C@H]2N(S(=O)(=O)C2CC2)C1`, the cytotoxicity at 10 µM was -1.48%. Regarding `Cn1cc(-c2cnc(N3CCCC3)nc2)cc1C(=O)O`, the cytotoxicity at 10 µM was -16.3%. As to `CC(C)Cc1noc(C2CCCN(C(=O)CCc3cnn(C)c3)C2)n1` (stereo unspecified), the cytotoxicity at 10 µM came to 0.297%. Consider `Cc1cccc(CNC(=O)CC2CCN(C(=O)C(C)C)CC2)n1`, for which the cytotoxicity at 10 µM was found to be 7.45%. For the molecule `COCC(=O)N1CCC(c2cc(-c3ccc(OC)cc3)n[nH]2)C1` (stereo unspecified), the cytotoxicity at 10 µM was -10.3%. On to `COCCNc1nnc(-c2cnc(C)cn2)s1`, for which the cytotoxicity at 10 µM was determined as 4.22%. As to `CN(C)c1cccc(C2CCCN2S(=O)(=O)c2cn(C)cn2)n1` (stereo unspecified), the cytotoxicity at 10 µM is -28.7%. Take `CS(=O)(=O)N1CCCC1c1cccc(Cc2ccccc2F)n1` (stereo unspecified): the cytotoxicity at 10 µM is -13.2%. Turning to `CC(=O)Nc1cc(C(C)(C)C)sc1C#N`, the cytotoxicity at 10 µM was found to be 10.3%. Turning to `Cc1ccnc(NC(=O)c2cc(C)oc2C)c1`, the cytotoxicity at 10 µM is -4.57%.

With `Cc1cc(C(=O)Nc2ccc(OCCN3CCN(C)CC3)cc2)[nH]n1`, the cytotoxicity at 10 µM is -2.51%. The same measure for `O=C(NCCNc1ncccn1)c1ccc(OCc2ccccc2)nc1`: 17%; for `CC(C1CC1)N(C)Cc1nnc(-c2ccc(Br)s2)o1` (stereo unspecified): -11.2%; for `Cc1ccc(CN2CCC(CNC(=O)Cn3cncn3)CC2)cc1`: 1.22%. Consider `CCN1CC(COC(=O)c2ccccc2Cl)CC1=O` (stereo unspecified), for which the cytotoxicity at 10 µM is -1.54%. The value for `NC(=O)c1cnn2c1NCC(CNCC1(c3ccccc3)CCC1)C2` (stereo unspecified) was -7.73%. With `O=C(Nc1ccccc1F)N(CCO)CCOCC(F)(F)F`, the cytotoxicity at 10 µM amounted to 1.1%. `COC(=O)CCNC(=O)c1ccc(NC(=O)N(C)CC(C)C)cc1`: the cytotoxicity at 10 µM is 9.13%. Consider `CC(C)C(=O)NCc1ccccc1NS(=O)(=O)c1ccccc1`, for which the cytotoxicity at 10 µM is 9.05%. The value for `COCc1ccccc1C(=O)N1CCC(CNC(=O)OC(C)(C)C)C1` (stereo unspecified) was 10.1%; that for `O=C(CN1CCOC(c2ccccc2C(F)(F)F)C1)NC1CC1` (stereo unspecified) was 3.02%. Turning to `O=C(NCCNS(=O)(=O)c1ccc2c(c1)CCC2)c1ccccc1`, the cytotoxicity at 10 µM was determined as 9.36%. With `CCc1nnc2n1CCN(Cc1csc(-c3ncccn3)n1)C2`, the cytotoxicity at 10 µM was -2.33%. As for `Cc1ccc(C)c(CC(=O)Nc2cnccc2SCCCO)c1`, the cytotoxicity at 10 µM came out at 21.2%. On to `COC(=O)c1cnc(C(=O)N(c2ccc(OC)c(F)c2)C(C)C)cn1`, for which the cytotoxicity at 10 µM is -1.23%.

`NS(=O)(=O)CCN1CCOC(c2ccc(Cl)cc2)C1` (stereo unspecified): the cytotoxicity at 10 µM was -0.317%. Take `CCCS(=O)(=O)CCN1CCOC(c2ccsc2)C1` (stereo unspecified): the cytotoxicity at 10 µM is -2.69%. For `CCN(C(=O)c1ccccc1I)C1CC(=O)NC1=O` (stereo unspecified), the cytotoxicity at 10 µM was -3.86%. Regarding `O=C(Nc1cc(-c2ccccc2)on1)N1CC[C@H](O)C1`, the cytotoxicity at 10 µM came out at 4.98%. In the case of `Nc1nccnc1C(=O)N(Cc1ccco1)CC1CCCO1` (stereo unspecified), the cytotoxicity at 10 µM stood at 8.13%. Consider `CSc1sc(NC(=O)C2CCCN(C(N)=O)C2)nc1C` (stereo unspecified), for which the cytotoxicity at 10 µM came out at 6.08%.

Regarding `CNC(=O)NC(=O)CCSCc1cc(Cl)cc2cccnc12`, the cytotoxicity at 10 µM was -8.06%.

With `CC(=O)NC(C(=O)N(C)Cc1nnc2n1CCC2)C(C)C` (stereo unspecified), the cytotoxicity at 10 µM was -7.85%.

As for `Cc1ccccc1CS(=O)(=O)CC(=O)N(C)Cc1ccccc1F`, the cytotoxicity at 10 µM was -0.969%. Regarding `CC1CCC(NS(=O)(=O)CC(=O)Nc2ccccc2N2CCCC2)CC1` (stereo unspecified), the cytotoxicity at 10 µM is 3.75%. Consider `Cc1ncc(CNC(=O)NC2CCN(C3CCCC3)CC2)s1`, for which the cytotoxicity at 10 µM was -9.01%. On to `CC(C(N)=O)N(C)CCCc1cc(-c2ccc(F)cc2)n(C)n1` (stereo unspecified), for which the cytotoxicity at 10 µM was -4.87%. On to `CN(CC(F)F)C(=O)c1cn(-c2ccc(Br)cc2)cn1`, for which the cytotoxicity at 10 µM was found to be 1.73%. The value for `Cc1ccc(Sc2nccn(C)c2=O)cc1` was 4.8%; that for `CC(=O)Nc1cccc(OCCNC(=O)N(C)Cc2ccco2)c1` was -9.29%. As to `Cc1cccc(NC(=O)c2sccc2C)n1`, the cytotoxicity at 10 µM was -1.45%. With `Cc1noc(C)c1CN1CCn2cc(CN3CCOCC3)nc2C1`, the cytotoxicity at 10 µM came out at 4.71%. As to `Cc1cc(C)cc(CN2CCN(C(=O)C3CCC3)[C@@H]3CS(=O)(=O)C[C@@H]32)c1`, the cytotoxicity at 10 µM was -1.38%. The same measure for `Cc1cc(C)c2c(N(C)CC3COCCO3)ncnc2n1` (stereo unspecified): -133%; for `CCSc1ncc(CN2CCN(c3nc(C)cnc3C)CC2)cn1`: 5.84%; for `Cc1ncsc1CCN(C)C(=O)CCc1nc2cccnc2n1C`: -149%. `CCOC(=O)N1CCC2(CCCN(C3CCOCC3)C2=O)C1` (stereo unspecified): the cytotoxicity at 10 µM is -133%.

Turning to `COc1nccc(N2CC[C@@H](N3CCC(O)CC3)[C@H](O)C2)c1C#N`, the cytotoxicity at 10 µM is -152%. On to `c1ccc(Cc2nc(C3CC3)nn2-c2ccc3c(c2)OCCO3)nc1`, for which the cytotoxicity at 10 µM was found to be 2.6%. Take `Cc1c(Cl)c(C(=O)N2CC(c3cccnc3)C2)nn1C`: the cytotoxicity at 10 µM is -5.23%. The same measure for `Cc1nn(-c2ccccc2)c(C)c1-c1ccnc(N2CCCOCC2)n1`: -11.3%. `O=C1CCC2(CCN(CC[C@@H](O)c3ccccc3)CC2)CN1CC1CC1`: the cytotoxicity at 10 µM was found to be 4.51%. Turning to `O=C(O)[C@@H]1CN(C(=O)c2ccc3[nH]nnc3c2)C[C@H]1c1ccccc1`, the cytotoxicity at 10 µM was -130%.

Consider `COCc1noc(CNc2nc(C3CCCC3)nc3c2CCNCC3)n1`, for which the cytotoxicity at 10 µM was 0.0228%. Consider `CC(C(=O)N1CCCC1)N1CCC(c2nccn2Cc2cscn2)CC1` (stereo unspecified), for which the cytotoxicity at 10 µM turned out to be 2.79%. `Cc1csc(N2CCCN(C(=O)Cn3cncn3)CC2)n1`: the cytotoxicity at 10 µM is -3.27%. The value for `Cc1ccccc1C1(C(=O)NCCN(C(C)C)C(C)C)CCOCC1` was -6.51%; that for `Cc1ccc(NC(=O)C2CSCN2C(=O)c2cnsn2)c(C)c1` (stereo unspecified) was -0.955%.

Turning to `Cn1cc(CC2CCN(C(=O)NCc3cccc(C(N)=O)c3)C2)cn1` (stereo unspecified), the cytotoxicity at 10 µM is -4.25%.

Turning to `CCOCC(O)CN1CCN(C(=O)Cc2cccc(C)c2)CC1` (stereo unspecified), the cytotoxicity at 10 µM is -7.1%. For the molecule `Cc1noc(C)c1C(=O)N1CCCC1c1c(C)nn(C)c1C` (stereo unspecified), the cytotoxicity at 10 µM was -5.68%. On to `c1ccc(OCCNC2CCCN(Cc3noc(C4CC4)n3)C2)cc1` (stereo unspecified), for which the cytotoxicity at 10 µM is -13.6%. In the case of `CS(=O)(=O)c1cccc(C(N)c2ccc(Cl)cc2)c1` (stereo unspecified), the cytotoxicity at 10 µM was -16.1%.

For the molecule `COc1ccc(Cl)cc1CC(=O)N1CCN(CC(C)(C)O)CC1`, the cytotoxicity at 10 µM is -4.21%. For the molecule `CCn1ccnc1CN1CCCC1Cn1cc(C)cn1` (stereo unspecified), the cytotoxicity at 10 µM is -14.3%. `CCN(Cc1ccccc1)Cc1nc2c(cnn2C)c(=O)[nH]1`: the cytotoxicity at 10 µM stood at 2.86%. Turning to `CC(=O)NC1CCCN(C(=O)NCc2cccnc2)C1` (stereo unspecified), the cytotoxicity at 10 µM was -10.5%. In the case of `Cc1cccc(-c2noc(CN3CCc4nn(C)c(=O)cc4C3)n2)c1`, the cytotoxicity at 10 µM turned out to be 5.15%. For the molecule `CN1CCCC(c2cncc(C(=O)NCc3ccccc3Cl)n2)C1` (stereo unspecified), the cytotoxicity at 10 µM was -2.82%.

`CC(C)Nc1cccc(CC2CCN(C)C2)n1` (stereo unspecified): the cytotoxicity at 10 µM was -27.6%. On to `COCC1c2c(cnn2CC2CC2)CCN1Cc1ccc(C)o1` (stereo unspecified), for which the cytotoxicity at 10 µM is -0.201%. `CCOCC1c2c(cnn2C)CCN1C(=O)c1ccncn1` (stereo unspecified): the cytotoxicity at 10 µM was -141%.

Regarding `CS(=O)(=O)N1CCC2(CC1)COC(COc1cccnc1)C2` (stereo unspecified), the cytotoxicity at 10 µM turned out to be 7.61%. `O=C(Nc1ccccc1)C1CN(Cc2ccco2)CC12CCOCC2` (stereo unspecified): the cytotoxicity at 10 µM is -3.2%.

Take `CCN(C)c1ncnc2c1CCN(C(=O)c1ccccn1)CC2`: the cytotoxicity at 10 µM was -2.23%. Turning to `CNC(=O)[C@H]1C[C@H]2OCC[C@H]2N(CCOc2ccc(Cl)cc2)C1`, the cytotoxicity at 10 µM was -104%. For `O=C(NCC1CCOCC1)[C@@H]1CC[C@@H]2[C@@H](CCN2Cc2ccncc2)O1`, the cytotoxicity at 10 µM worked out at 4.85%. For `c1cncc(CN2CC[C@@H]3O[C@H](COCCN4CCCC4)CC[C@@H]32)c1`, the cytotoxicity at 10 µM was -156%.
